For data set [1], the system named is Rattus norvegicus. The data set can be described thus: Percent change in HDL-CDose at 3 mg/kg. The class given is functional. Summed up:
(§1)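 Chronic rat model of pre-established hypercholesterolemia: 1 week on high-cholesterol diet, then compound dosed orally once daily for 1 week. Plasma total cholesterol, HDL-C and non-HDL-C expressed as percent change versus control; p < 0.05 flagged.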

Data set [2] has as its system Rattus norvegicus. The data set can be described thus: Percent change in non-HDL-C Dose at 10 mg/kg. The class given is functional. Summed up:
as §1

Data set [3] deals with Rattus norvegicus. The data set can be described thus: Percent change in HDL-CDose at 30 mg/kg. The format is functional. Summed up:
as §1

Data set [4] deals with Canis familiaris. The data set can be described thus: Percent change in plasma cholesterol in dog at 3 mg/kg. The class given is functional, Canis lupus familiaris. Summed up:
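Cholesterol-fed female Beagle dogs given bulk drug in capsules before meals, daily for 1 week, at 3 mg/kg po. Plasma total cholesterol compared before and after treatment as percent change; paired two-tailed t-test, n = 6.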

Data set [5] has as its target T1, Sterol O-acyltransferase 1 (Rattus norvegicus) (UniProt O70536).
T1 sequence (whole entry): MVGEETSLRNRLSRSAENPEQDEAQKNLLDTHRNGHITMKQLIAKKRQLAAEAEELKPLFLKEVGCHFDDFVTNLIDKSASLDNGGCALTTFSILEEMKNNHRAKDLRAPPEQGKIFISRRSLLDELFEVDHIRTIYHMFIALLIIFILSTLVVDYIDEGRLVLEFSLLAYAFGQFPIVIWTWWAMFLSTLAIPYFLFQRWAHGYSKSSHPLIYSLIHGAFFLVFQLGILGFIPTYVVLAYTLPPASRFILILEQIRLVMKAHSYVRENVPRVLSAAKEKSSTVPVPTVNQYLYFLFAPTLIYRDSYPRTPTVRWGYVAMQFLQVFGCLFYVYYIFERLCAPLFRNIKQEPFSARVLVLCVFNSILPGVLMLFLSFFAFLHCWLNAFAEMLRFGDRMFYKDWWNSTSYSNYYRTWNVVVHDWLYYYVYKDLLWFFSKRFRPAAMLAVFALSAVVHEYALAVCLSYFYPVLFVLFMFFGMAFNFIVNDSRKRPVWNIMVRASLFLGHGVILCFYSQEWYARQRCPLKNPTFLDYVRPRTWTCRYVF
The data set can be described thus: Percent change in plasma total cholesterol in an acute cholesterol-fed rat model of hypercholesterolemia, dose at 3 mg/kg. The class given is functional, organism-based. Also on record: dose 3 mg/kg.

The subject of data set [6] is Rattus norvegicus. The data set can be described thus: Percent change in plasma TC in the chronic C-fed rat model of pre-established hypercholesterolemia. Dose at 10 mg/kg. The class given is functional. Summed up: as §1
Data set [7] relates to Rattus norvegicus. The data set can be described thus: Percent change in non-HDL-C Dose at 30 mg/kg. The class given is functional. In a few lines: as §1
Data set [8] concerns Rattus norvegicus. The data set can be described thus: Percent change in HDL-CDose at 10 mg/kg. The class given is functional. In a few lines: as §1
Data set [9] deals with Rattus norvegicus. The data set can be described thus: Percent change in plasma TC in the chronic C-fed rat model of pre-established hypercholesterolemia. Dose at 3 mg/kg. The format is functional. In a few lines:
as §1

In data set [10] the target is T1, Sterol O-acyltransferase 1 (Rattus norvegicus). The data set can be described thus: (§2) Percent change in plasma TC in the chronic C-fed rat model of pre-established hypercholesterolemia. Dose at 30 mg/kg. The format is functional, organism-based. Also on record: dose 30 mg/kg. In a few lines: as §1
Data set [11] has the same target. The data set can be described thus: Percent change in plasma total cholesterol in an acute cholesterol-fed rat model of hypercholesterolemia, dose at 30 mg/kg. The format is functional, organism-based. Also noted: dose 30 mg/kg.
Data set [12] relates to Rattus norvegicus. The data set can be described thus: Percent change in non-HDL-C Dose at 3 mg/kg. The class given is functional. In a few lines:
as §1

Data set [13] has as its target O-acyltransferase (Oryctolagus cuniculus, UniProt G1SFD9). The data set can be described thus: Acyl coenzyme A:cholesterol acyltransferase 1 inhibition in vitro measured in rabbit intestinal microsomes. Also on record: species or system Intestine.
In data set [14] the test system is Rattus norvegicus. The data set can be described thus: Percent change in HDL-C,Dose at 30 mg/kg. The format is functional. Summed up: as §1
For data set [15], the system named is Rattus norvegicus. The data set can be described thus: Percent change in HDL-C,Dose at 3 mg/kg. The class given is functional. Summed up:
as §1

Data set [16] concerns Rattus norvegicus. The data set can be described thus: Percent change in plasma TC in the chronic C-fed rat model of pre-established hypercholesterolemia, dose at 3 mg/kg. The class given is functional. In a few lines:
as §1

In data set [17] the test system is Canis familiaris. The data set can be described thus: mean blood drug concentration in dog, compound Dose at 3 mg/kg. Also noted: dose 3 mg/kg. The format is ADME, organism-based, Canis lupus familiaris. The note with it: in vivo. In a few lines: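 Cholesterol-fed Beagle dogs dosed at 3 mg/kg. Plasma drug measured by HPLC on a C8 column, acetonitrile/water 4:1 eluent, detection at 190 nm, with a related analog as internal standard. Quantitation limit 40 ng/mL; mean of 6 animals.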

Data set [18] relates to Rattus norvegicus. The data set can be described thus: Percent change in non-HDL-C,Dose at 3 mg/kg. The class given is functional. Summed up: as §1
The subject of data set [19] is Rattus norvegicus. The data set can be described thus: Percent change in HDL-C,Dose at 10 mg/kg. The format is functional. Summed up: as §1
The test system of data set [20] is Rattus norvegicus. The data set can be described thus: Percent change in non-HDL-C,Dose at 30 mg/kg. The format is functional. In a few lines: as §1
The subject of data set [21] is Rattus norvegicus. The data set can be described thus: Percent change in non-HDL-C,Dose at 10 mg/kg. The class given is functional. In a few lines: as §1
Data set [22] concerns Rattus norvegicus. The data set can be described thus: Percent change in plasma TC in the chronic C-fed rat model of pre-established hypercholesterolemia. dose at 30 mg/kg. The class given is functional. Summed up:
as §1

Data set [23] has as its system Rattus norvegicus. The data set can be described thus: Percent change in HDL-C,dose at 30 mg/kg. The format is functional. Summed up:
as §1

Data set [24] relates to Rattus norvegicus. The data set can be described thus: Percent change in non-HDL-C, dose at 30 mg/kg. The format is functional. Summed up:
as §1

The subject of data set [25] is Rattus norvegicus. The data set can be described thus: Percent change in HDL-Cdose at 30 mg/kg. The class given is functional. Summed up:
as §1

For data set [26], the system named is Rattus norvegicus. The description is as §2. The class given is functional. In a few lines: as §1
Data set [27] relates to Rattus norvegicus. The data set can be described thus: Percent change in non-HDL-C,dose at 30 mg/kg. The class given is functional. Summed up: as §1

As usually defined, the IC50 is the concentration needed to halve the response being measured.

With `CCCCCCCCCCCCCCN1NN=C(NC(=O)Nc2c(C(C)C)cccc2C(C)C)N1`, the “Delta HDL-C” value in data set [1] amounted to 47%; in data set [3] it was 93%; in data set [8], 87%. The Non-HDL-C in [2] is -61%; in data set [7], -68%; in data set [12], -48%. The Delta plasma cholesterol in data set [4] is listed as -22%. Moreover, the Delta TC in [5] was -56%; in data set [6], -53%; in data set [9], -43%; in [10], -61%; in data set [11], -65%. The IC50 in data set [13] amounted to 0.012 µM.
Take `CCCCCCCCCCCCCN1NN=C(NC(=O)Nc2c(C(C)C)cccc2C(C)C)N1`: the “Delta HDL-C” value in data set [14] is reported as 113%; in data set [15] it was 21%; in data set [19], 113%. The “Delta TC” value was -52% in data set [16]; -67% in [5]; -64% in [6]; -66% in data set [10]; -67% in data set [11]. The Delta plasma cholesterol in data set [4] is -47%. In data set [17], this molecule registered a Plasma level of 0.0767 µg/mL. Also, the Non-HDL-C in [18] was -47%; in [20], -76%; in data set [21] it was -73%. Also, the IC50 in data set [13] came to 0.009 µM.
Consider `CCCCCCCCCCCCCc1cc(NC(=O)Nc2c(C(C)C)cccc2C(C)C)no1`, for which the “Delta TC” value was -40% in data set [22], -59% in data set [5] and -62% in [11]. Also, in data set [23], the “Delta HDL-C” value is 33%. Also, the Non-HDL-C in data set [24] is -45%. In data set [13], this molecule yielded an IC50 of 0.014 µM.
Turning to `CCCCCCCCCCc1cc(NC(=O)Nc2c(C(C)C)cccc2C(C)C)on1`, the “Delta TC” value in data set [22] was -13%; in data set [5], -61%; in data set [11], -69%. Moreover, the “Delta HDL-C” value in [25] is recorded as -6%. Also, in data set [7], the Non-HDL-C was -14%. For the same molecule, the IC50 in data set [13] came out at 0.029 µM.
Take `CCCCCCCCCCCCN1NN=C(NC(=O)Nc2c(C(C)C)cccc2C(C)C)N1`: the “Delta HDL-C” value in data set [15] was determined as 20%; in [19] it was 87%; in [23], 93%. For the same molecule, the Delta plasma cholesterol in [4] is on record as -39%. This molecule also came in with a Plasma level in data set [17] of 0.0293 µg/mL. Further, the Non-HDL-C is -47% in data set [18], -78% in data set [27] and -72% in data set [21]. In addition, the Delta TC is -61% in data set [5]; -64% in data set [6]; -69% in [26]; -43% in [9]; -67% in [11]. Also, half-maximal inhibition in [13] (IC50) required 0.014 µM.

Values taken from ChEMBL document CHEMBL1129379, “Heterocyclic ureas: inhibitors of acyl-CoA:cholesterol O-acyltransferase as hypocholesterolemic agents” (J Med Chem, 1996).
